From ChEMBL document CHEMBL1275306, “Synthesis and cytotoxicity evaluation of 1-[3-(9H-carbazol-4-yloxy)-2-hydroxypropyl]-3-aryl-1H-pyrazole-5-carboxylic acid derivatives” (Eur J Med Chem, 2010)
Activity calls are given as the source filed them.

Legend:
Assay type in all cases: functional, cell-based
[1] = system: SK-N-SH; experiment: Cytotoxicity against human SK-N-SH cells after 48 hrs by SRB assay
Method in brief: (§1)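 Cells grown in minimal essential medium with 10% FBS, penicillin and streptomycin, then exposed in triplicate to […] test agent or doxorubicin for 48 h at 37 °C under 5% CO2. Cells fixed with cold TCA, stained with 0.4% SRB in 1% acetic acid; bound dye dissolved in buffer, OD read at 565 nm. Viability expressed as % of untreated cells; IC50 by non-linear regression.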

[2] = system: A549; experiment: Cytotoxicity against human A549 cells after 48 hrs by SRB assay; method in brief: as §1
[3] = system: MCF7; experiment: Cytotoxicity against human MCF7 cells after 48 hrs by SRB assay; method in brief: as §1
[4] = system: SK-N-SH; experiment: Cytotoxicity against human SK-N-SH cells at 0.1 to 5 uM by SRB assay; conditions: TDE = time-dependent effect; method in brief: as §1
[5] = system: A549; experiment: Cytotoxicity against human A549 cells at 0.1 to 5 uM by SRB assay; conditions: TDE = time-dependent effect; method in brief: as §1
[6] = system: MCF7; experiment: Cytotoxicity against human MCF7 cells at 0.1 to 5 uM by SRB assay; conditions: TDE = time-dependent effect; method in brief: as §1
[7] = system: SK-N-SH; experiment: Cytotoxicity against human SK-N-SH cells at 0.5 uM after 48 hrs by SRB assay
[8] = system: SK-N-SH; experiment: Cytotoxicity against human SK-N-SH cells at 5 uM after 48 hrs by SRB assay; method in brief: as §1
[9] = system: SK-N-SH; experiment: Cytotoxicity against human SK-N-SH cells at 0.1 uM after 48 hrs by SRB assay; method in brief: as §1

Measured: Activity

O=C(O)c1cc(-c2ccc([N+](=O)[O-])cc2)nn1CC(O)COc1cccc2[nH]c3ccccc3c12 (stereo not drawn)
active: [1] Dose-dependent effect | [2] Dose-dependent effect | [3] Dose-dependent effect | [4] tde | [5] tde | [6] tde | [7]

COc1cccc(-c2cc(C(=O)O)n(CC(O)COc3cccc4[nH]c5ccccc5c34)n2)c1 (stereo not drawn)
active: [1] Dose-dependent effect | [2] Dose-dependent effect | [3] Dose-dependent effect | [4] tde | [5] tde | [6] tde | [7]

O=C(O)c1cc(-c2ccccc2[N+](=O)[O-])nn1CC(O)COc1cccc2[nH]c3ccccc3c12 (stereo not drawn)
active: [1] Dose-dependent effect | [2] Dose-dependent effect | [3] Dose-dependent effect | [4] tde | [5] tde | [6] tde | [7]

COc1ccc(-c2cc(C(=O)O)n(CC(O)COc3cccc4[nH]c5ccccc5c34)n2)cc1 (stereo not drawn)
active: [1] Dose-dependent effect | [2] Dose-dependent effect | [3] Dose-dependent effect | [4] tde | [5] tde | [6] tde | [7] | [8]

O=C(O)c1cc(-c2cccc([N+](=O)[O-])c2)nn1CC(O)COc1cccc2[nH]c3ccccc3c12 (stereo not drawn)
active: [1] Dose-dependent effect | [2] Dose-dependent effect | [3] Dose-dependent effect | [4] tde | [5] tde | [6] tde | [7]

Cc1cccc(-c2cc(C(=O)O)n(CC(O)COc3cccc4[nH]c5ccccc5c34)n2)c1 (stereo not drawn)
active: [1] Dose-dependent effect | [2] Dose-dependent effect | [3] Dose-dependent effect | [4] tde | [5] tde | [6] tde | [9] | [7] | [8]

Cc1ccc(-c2cc(C(=O)O)n(CC(O)COc3cccc4[nH]c5ccccc5c34)n2)cc1 (stereo not drawn)
active: [1] Dose-dependent effect | [2] Dose-dependent effect | [3] Dose-dependent effect | [4] tde | [5] tde | [6] tde | [7]

COc1cccc2c1C(=O)c1c(O)c3c(c(O)c1C2=O)C[C@@](O)(C(=O)CO)C[C@@H]3O[C@H]1C[C@H](N)[C@H](O)[C@H](C)O1
active: [1] Dose-dependent effect | [2] Dose-dependent effect | [3] Dose-dependent effect | [4] tde | [5] tde | [6] tde
